# Legend:
# Rattus norvegicus [1] = test: Antiinflammatory activity against carrageenan-induced paw edema in orally dosed Wistar rat after 3 hrs relative to control; format: functional
# In short: (§1)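 Wistar rats of either sex, 100–120 g, fasted 24 h with water available. Compounds were suspended in 1% aqueous CMC and given orally 1 h before 0.1 mL of freshly prepared 1.0% w/v carrageenan was injected subplantar into the right hind paw. Paw volume was measured before and after carrageenan. Change in paw volume is mean ± SD versus vehicle control, by one-way ANOVA with Dunnett's test.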
# Rattus norvegicus [2] = test: Gastric-ulcerogenic effect in Wistar rat at 30 mg/kg, po; format: ADME, organism-based; parameters: dose 30 mg/kg, route oral; conditions: in vivo
# In short: (§2)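 Wistar rats of either sex (100–120 g), kept at 25 °C and 50% relative humidity on a 12 h light/dark cycle, fasted 24 h with water ad libitum. Compounds were suspended in 1% aqueous CMC and given orally; controls received vehicle. Ulceration was induced in a stress model with added cold stress. Gastric mucosa was scored, with severity index = treated mean score minus control mean. Ratio of ulcerated animals recorded. Mean ± SEM; one-way ANOVA with Dunnett's test. Tissue examined after H&E staining.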
# Mus musculus = test: Analgesic activity against acetic acid-induced writhing in Swiss Albino mouse at 10 mg/kg, po after 25 mins relative to control; format: functional
# In short: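 Mice given compounds orally at 10 mg/kg, suspended in 1% aqueous sodium carboxymethyl cellulose. Vehicle-only controls were run. Acetic acid was used to induce writhing. Writhes were counted over 25 min after treatment and reported as mean ± SEM. Percent inhibition was calculated versus the vehicle control.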
# Rattus norvegicus [3] = test: Antiinflammatory activity against carrageenan-induced paw edema in orally dosed Wistar rat after 1 hr relative to control; format: functional; in short: as §1
# Rattus norvegicus [4] = test: Gastric-ulcerogenic effect in Wistar rat at 50 mg/kg, po; format: ADME, organism-based; parameters: dose 50 mg/kg, route oral; conditions: in vivo; in short: as §2
# Rattus norvegicus [5] = test: Gastric-ulcerogenic effect in Wistar rat at 10 mg/kg, po; format: ADME, organism-based; parameters: dose 10 mg/kg, route oral; conditions: in vivo; in short: as §2
# Rattus norvegicus [6] = test: Induction of gastric ulcer in orally dosed Wistar rat assessed as stomach mucosal damage; format: organism-based; conditions: in vivo, po; in short: as §2
# Rattus norvegicus [7] = test: Antiinflammatory activity against carrageenan-induced paw edema in orally dosed Wistar rat after 2 hrs relative to control; format: functional; in short: as §1
SMILES,Inhibition (Rattus norvegicus [1]) [%],Activity (Rattus norvegicus [2]),inhibition in vivo at 10 mg/kg (Mus musculus) [%],Inhibition (Rattus norvegicus [3]) [%],Activity (Rattus norvegicus [4]),Activity (Rattus norvegicus [5]),Activity (Rattus norvegicus [6]),Inhibition (Rattus norvegicus [7]) [%],UI (Rattus norvegicus [2]),UI (Rattus norvegicus [5])
COc1cccc(C(=O)CSc2nnc(Cc3ccccc3Nc3c(Cl)cccc3Cl)o2)c1,74.23,Non-toxic,66.9,23.8,Non-toxic,Non-toxic,Non-toxic,52.09,,
O=C(CSc1nnc(Cc2ccccc2Nc2c(Cl)cccc2Cl)o1)c1ccc(O)cc1,71.99,,68.2,31.55,,,,48.91,,
O=C(CSc1nnc(Cc2ccccc2Nc2c(Cl)cccc2Cl)o1)c1cccc([N+](=O)[O-])c1,60.39,,,28.34,,,,49.47,,
CN(C)c1ccc(/C=N/NC(=O)Cc2ccccc2Nc2c(Cl)cccc2Cl)cc1,69.39,,,28.2,,,,48.75,,
O=C(CSc1nnc(Cc2ccccc2Nc2c(Cl)cccc2Cl)o1)c1ccc(Cl)c(Cl)c1,60.39,,,30.46,,,,52.26,,
O=C(CSc1nnc(Cc2ccccc2Nc2c(Cl)cccc2Cl)o1)c1cccc(O)c1,69.89,,,17.94,,,,44.53,,
COc1ccc(/C=N/NC(=O)Cc2ccccc2Nc2c(Cl)cccc2Cl)cc1,73.36,Non-toxic,53.9,27.21,Non-toxic,Non-toxic,Non-toxic,51.88,,
O=C(Cc1ccccc1Nc1c(Cl)cccc1Cl)N/N=C/c1cccc([N+](=O)[O-])c1,69.79,,,20.87,,,,47.02,,
COc1cc(/C=N/NC(=O)Cc2ccccc2Nc2c(Cl)cccc2Cl)cc(OC)c1OC,71.93,,,29.11,,,,50.97,,
O=C([O-])Cc1ccccc1Nc1c(Cl)cccc1Cl.[Na+] [DICLOFENAC SODIUM],71.3,,64.7,28.69,,,,48.99,2.1,1.8
Cc1ccc(/C=N/NC(=O)Cc2ccccc2Nc2c(Cl)cccc2Cl)cc1,68.62,,,20.99,,,,43.09,,
O=C(Cc1ccccc1Nc1c(Cl)cccc1Cl)N/N=C/c1ccccc1Cl,60.99,,,13.54,,,,40.2,,
O=C(CSc1nnc(Cc2ccccc2Nc2c(Cl)cccc2Cl)o1)c1ccc(Br)cc1,71.05,,55,26.02,,,,45.16,,
O=C(CSc1nnc(Cc2ccccc2Nc2c(Cl)cccc2Cl)o1)c1ccc([N+](=O)[O-])cc1,67.19,,,20.99,,,,45.64,,
O=C(Cc1ccccc1Nc1c(Cl)cccc1Cl)N/N=C/c1ccccc1O,72.88,Non-toxic,60.5,31.38,Non-toxic,Non-toxic,Non-toxic,46.96,,
O=C(Cc1ccccc1Nc1c(Cl)cccc1Cl)N/N=C/c1ccc(F)cc1,60.34,,,16.64,,,,41.35,,
O=C(Cc1ccccc1Nc1c(Cl)cccc1Cl)N/N=C/c1ccc(O)cc1,70.94,,,16.28,,,,38.14,,
O=C(Cc1ccccc1Nc1c(Cl)cccc1Cl)N/N=C/c1ccc(Br)cc1,80.07,Non-toxic,68.7,30.53,Non-toxic,Non-toxic,Non-toxic,51.72,,
O=C(Cc1ccccc1Nc1c(Cl)cccc1Cl)N/N=C/C=C/c1ccccc1,72.76,,45.3,32.28,,,,48.81,,
COc1ccc(C(=O)CSc2nnc(Cc3ccccc3Nc3c(Cl)cccc3Cl)o2)cc1OC,72.63,Non-toxic,51.4,23.43,Non-toxic,Non-toxic,Non-toxic,48.63,,

# Reference: ChEMBL document CHEMBL1143990, “Design, synthesis and evaluation of antiinflammatory, analgesic and ulcerogenicity studies of novel S-substituted phenacyl-1,3,4-oxadiazole-2-thiol and Schiff bases of diclofenac acid as nonulcerogenic derivatives” (Bioorg Med Chem, 2008)
